13 compounds from ChEMBL document CHEMBL3526055, “Human metabolism of lapatinib, a dual kinase inhibitor: implications for hepatotoxicity” (Drug Metab Dispos, 2012) can be followed below.

Common to all, as to format: ADME, organism-based
Data set [1] concerns Plasma. Kind of data set: Drug level in healthy human plasma treated with [14C]lapatinib at 250 mg, po administered as single dose by LC-MS/MS method. The note with it: in vivo. The procedure, abridged: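 Healthy volunteers (n=6) received a single 250 mg oral aqueous suspension of unlabeled plus [14C]-drug (89.1 μCi), fasted 10 h predose to ~4 h postdose. Samples were collected for 168 h. Plasma was extracted from 25 µl by protein precipitation with an isotope-labeled internal standard and quantified by validated LC/MS/MS over 5 to 5000 ng/ml. Medians were reported.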

Data set [2] in a line: Drug level in healthy human feces treated with [14C]lapatinib at 250 mg, po administered as single dose by LC-MS/MS method. The note with it: in vivo.
In data set [3] the test system is Plasma. Kind of data set: Drug metabolism in healthy human plasma assessed as N-(3-chloro-4-(3-fluorobenzyloxy)phenyl)-6-(5-((hydroxy(2-(methylsulfonyl)ethyl)amino)methyl)furan-2-yl)quinazolin-4-amine formation at 250 mg, po administered as single dose by LC-MS/MS method. The note with it: in vivo. In outline: (§1)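 Pooled plasma from subjects given a single 250 mg oral [14C] suspension was extracted (>90% recovery) and run on a C18 HPLC column at 45 °C. Positive-ion ESI single-quadrupole LC/MS used full scan m/z 100 to 900, with UV at 277 nm. Faeces were extracted with ethanol:acetonitrile:sample (3:3:1) for radio-HPLC profiling with off-line LSC fractions and nanoelectrospray MS.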

In data set [4] the test system is Plasma. Kind of data set: Drug metabolism in healthy human plasma assessed as (E)-5-(4-(3-chloro-4-(3-fluorobenzyloxy)phenylamino)quinazolin-6-yl)furan-2-carbaldehyde oxime formation at 250 mg, po administered as single dose by LC-MS/MS method. The note with it: in vivo. In outline: as §1
In data set [5] the test system is Plasma. Kind of data set: Drug metabolism in healthy human plasma assessed as (Z)-5-(4-(3-chloro-4-(3-fluorobenzyloxy)phenylamino)quinazolin-6-yl)furan-2-carbaldehyde oxime formation at 250 mg, po administered as single dose by LC-MS/MS method. Conditions: in vivo. In outline: as §1
Data set [6] deals with Plasma. Briefly: Drug metabolism in healthy human plasma assessed as 5-(4-(3-chloro-4-(3-fluorobenzyloxy)phenylamino)quinazolin-6-yl)furan-2-carbaldehyde formation at 250 mg, po administered as single dose by LC-MS/MS method. The note with it: in vivo. The procedure, abridged: as §1
Data set [7] concerns Plasma. Kind of data set: Drug metabolism in healthy human plasma assessed as 5-(4-(3-chloro-4-(3-fluorobenzyloxy)phenylamino)quinazolin-6-yl)furan-2-carboxylic acid formation at 250 mg, po administered as single dose by LC-MS/MS method. The note with it: in vivo. In outline: as §1
Data set [8] in a line: Drug level in healthy human feces at 250 mg, po administered as single dose by LC-MS/MS method. Conditions: read-out: Drug uptake.
The nature of data set [9]: Drug metabolism in healthy human feces assessed as 6-(5-(aminomethyl)furan-2-yl)-N-(3-chloro-4-(3-fluorobenzyloxy)phenyl)quinazolin-4-amine formation at 250 mg, po administered as single dose by LC-MS/MS method. The note with it: in vivo. The procedure, abridged: as §1
The nature of data set [10]: Drug recovery in healthy human urine at 250 mg, po administered as single dose after 0 to 144 hrs. The note with it: read-out: Drug recovery. The procedure, abridged: (§2)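 Six healthy subjects (3 male, 3 female) received a single 250 mg oral [14C] suspension. Urine was collected in intervals and faeces were collected up to 168 h postdose. Faeces were homogenized as a water slurry and triplicate ~0.2 g aliquots combusted. Urine and plasma were counted directly by LSC with quench and background correction. Results are reported as median % of dose.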

A short description of data set [11]: Drug recovery in healthy human urine at 250 mg, po administered as single dose after 0 to 168 hrs. The note with it: read-out: Drug recovery. The procedure, abridged:
as §2

The subject of the next data set is Homo sapiens. Kind of data set: Total drug recovery in healthy human at 250 mg, po administered as single dose after 0 to 168 hrs. Conditions: in vivo. The procedure, abridged:
as §2

For data set [12], the system named is Plasma. Kind of data set: Drug recovery in healthy human plasma at 250 mg, po administered as single dose. Conditions: in vivo.
Data set [13] relates to Plasma. Briefly: Drug metabolism in healthy human plasma assessed as 2-chloro-4-(6-(5-((2-(methylsulfonyl)ethylamino)methyl)furan-2-yl)quinazolin-4-ylamino)phenol formation at 250 mg, po administered as single dose by LC-MS/MS method. The note with it: in vivo. The procedure, abridged:
as §1

In data set [14] the test system is Plasma. Kind of data set: Drug metabolism in healthy human plasma assessed as 4-(3-chloro-4-hydroxyphenylamino)-6-(5-((2-(methylsulfonyl)ethylamino)methyl)furan-2-yl)quinazolin-2-ol formation at 250 mg, po administered as single dose by LC-MS/MS method. The note with it: in vivo. The procedure, abridged: as §1
In data set [15] the test system is Plasma. Kind of data set: Drug metabolism in healthy human plasma assessed as N-((5-(4-(3-chloro-4-(3-fluorobenzyloxy)phenylamino)quinazolin-6-yl)furan-2-yl)methylene)-2-(methylsulfonyl)ethanamine oxide formation at 250 mg, po administered as single dose by LC-MS/MS method. Conditions: in vivo. In outline:
as §1

Data set [16] relates to Plasma. Briefly: Drug metabolism in healthy human plasma assessed as 1-(5-(4-(3-chloro-4-(3-fluorobenzyloxy)phenylamino)quinazolin-6-yl)furan-2-yl)-N-(2-(methylsulfonyl)ethylidene)methanamine oxide formation at 250 mg, po administered as single dose by LC-MS/MS method. Conditions: in vivo. In outline:
as §1

Data set [17] in a line: Drug recovery in healthy human urine at 250 mg, po administered as single dose. The note with it: read-out: Drug recovery. In outline:
as §2

A short description of data set [18]: Total drug recovery in healthy human at 250 mg, po administered as single dose. Conditions: in vivo, read-out: Drug recovery. The procedure, abridged:
as §2

The nature of data set [19]: Drug recovery in healthy male human urine at 250 mg, po administered as single dose. The note with it: read-out: Drug recovery. The procedure, abridged:
as §2

Data set [20] can be described thus: Drug recovery in healthy male human feces at 250 mg, po administered as single dose. The note with it: read-out: Drug recovery. The procedure, abridged: as §2
Data set [21] is described as follows: Total drug recovery in healthy male human at 250 mg, po administered as single dose. Conditions: in vivo, read-out: Drug recovery. In outline: as §2
A short description of data set [22]: Drug recovery in healthy female human urine at 250 mg, po administered as single dose. Conditions: read-out: Drug recovery. The procedure, abridged:
as §2

Data set [23] in a line: Drug recovery in healthy female human feces at 250 mg, po administered as single dose. The note with it: read-out: Drug recovery. The procedure, abridged:
as §2

Data set [24] in a line: Total drug recovery in healthy female human at 250 mg, po administered as single dose. Conditions: in vivo, read-out: Drug recovery. The procedure, abridged: as §2
Data set [25] can be described thus: Drug recovery in healthy human feces at 250 mg, po administered as single dose after 0 to 24 hrs. Conditions: read-out: Drug recovery. In outline: as §2
Data set [26] can be described thus: Drug recovery in healthy human feces at 250 mg, po administered as single dose after 0 to 48 hrs. The note with it: read-out: Drug recovery. In outline:
as §2

The nature of data set [27]: Drug recovery in healthy human feces at 250 mg, po administered as single dose after 0 to 72 hrs. Conditions: read-out: Drug recovery. The procedure, abridged:
as §2

Data set [28] can be described thus: Drug recovery in healthy human feces at 250 mg, po administered as single dose after 0 to 96 hrs. The note with it: read-out: Drug recovery. The procedure, abridged: as §2
A short description of data set [29]: Drug recovery in healthy human feces at 250 mg, po administered as single dose after 0 to 120 hrs. Conditions: read-out: Drug recovery. The procedure, abridged:
as §2

Data set [30] can be described thus: Drug recovery in healthy human feces at 250 mg, po administered as single dose after 0 to 144 hrs. The note with it: read-out: Drug recovery. The procedure, abridged:
as §2

A short description of data set [31]: Drug recovery in healthy human feces at 250 mg, po administered as single dose after 0 to 168 hrs. Conditions: read-out: Drug recovery. In outline: as §2
The nature of data set [32]: Drug recovery in healthy human urine at 250 mg, po administered as single dose after 0 to 24 hrs. Conditions: read-out: Drug recovery. In outline:
as §2

Data set [33] is described as follows: Drug recovery in healthy human urine at 250 mg, po administered as single dose after 0 to 48 hrs. The note with it: read-out: Drug recovery. In outline:
as §2

The nature of data set [34]: Drug recovery in healthy human urine at 250 mg, po administered as single dose after 0 to 72 hrs. The note with it: read-out: Drug recovery. In outline: as §2
A short description of data set [35]: Drug recovery in healthy human urine at 250 mg, po administered as single dose after 0 to 96 hrs. Conditions: read-out: Drug recovery. The procedure, abridged: as §2
Data set [36] in a line: Drug recovery in healthy human urine at 250 mg, po administered as single dose after 0 to 120 hrs. Conditions: read-out: Drug recovery. The procedure, abridged:
as §2

As for `O=C(O)c1ccc(-c2ccc3ncnc(Nc4ccc(OCc5cccc(F)c5)c(Cl)c4)c3c2)o1`, the Drug metabolism entry in the data set with Plasma [1] is listed as “metabolite_detected”. In data set [2], the Drug uptake turned out to be 14%.

In the case of `CS(=O)(=O)CC[n+]1cc([O-])ccc1-c1ccc2ncnc(Nc3ccc(OCc4cccc(F)c4)c(Cl)c3)c2c1`, the Drug metabolism entry in data set [2] was “metabolite_detected”.

For `CS(=O)(=O)CCNCc1ccc(-c2ccc3ncn[14c](Nc4ccc(OCc5cccc(F)c5)c(Cl)c4)c3c2)o1.Cc1ccc(S(=O)(=O)O)cc1.O`, the Drug metabolism result (in the data set on Plasma [3]; in the data set on Plasma [4]; in the data set with Plasma [5]; with Plasma [6]; in the data set on Plasma [7]; in data set [9]) was “metabolite_detected” in each case. The Drug metabolism entry is reported as “metabolite_not_detected” in the data set on Plasma [13], “metabolite_not_detected” in the data set with Plasma [14], “metabolite_detected” in the data set on Plasma [15] and “metabolite_detected” in the data set on Plasma [16]. The dose excreted came out at 27% in data set [8]; 1.16% in data set [10]; 1.16% in data set [11]; 1.15% in data set [17]; 93% in data set [18]; 1% in [19]. Also, the dose excreted in data set [20] was found to be 93.6%; in data set [21], 94.6%; in [22], 1.3%; in [23], 89.9%; in [24], 91.5%; in data set [25], 10.5%. In addition, the dose excreted came out at 45.3% in data set [26]; 74.9% in [27]; 78.4% in [28]; 90.8% in data set [29]; 91.4% in [30]; 91.8% in data set [31]. Further, the dose excreted was 1.01% in [32]; 1.16% in [33]; 1.16% in data set [34]; 1.16% in [35]; 1.16% in [36]. Besides, the results for the Drug recovery in the data set with Homo sapiens and in the data set on Plasma [12] were 93.1% and greater than 90%, respectively.

Consider `CS(=O)(=O)CCNCc1ccc(-c2ccc3ncnc(Nc4ccc(O)c(Cl)c4)c3c2)o1`, for which the Drug uptake in [2] was 3.9%.

For `Oc1ccc(-c2ccc3ncnc(Nc4ccc(OCc5cccc(F)c5)c(Cl)c4)c3c2)nc1`, the Drug uptake in data set [2] was found to be 6.3%.

On to `CS(=O)(=O)CCN(O)Cc1ccc(-c2ccc3ncnc(Nc4ccc(OCc5cccc(F)c5)c(Cl)c4)c3c2)o1`, for which the Drug metabolism result in the data set on Plasma [1] is “metabolite_detected”.

`O/N=C/c1ccc(-c2ccc3ncnc(Nc4ccc(OCc5cccc(F)c5)c(Cl)c4)c3c2)o1`: in the data set on Plasma [1], the Drug metabolism entry is reported as “metabolite_detected”.

In [2], `CS(=O)(=O)CCNCc1ccc(-c2ccc3nc(O)nc(Nc4ccc(O)c(Cl)c4)c3c2)o1` showed a Drug uptake of 3.3%.

Take `NCc1ccc(-c2ccc3ncnc(Nc4ccc(OCc5cccc(F)c5)c(Cl)c4)c3c2)o1`: the Drug metabolism result in data set [2] is listed as “metabolite_detected”.

For the compound `CS(=O)(=O)CC/[N+]([O-])=C/c1ccc(-c2ccc3ncnc(Nc4ccc(OCc5cccc(F)c5)c(Cl)c4)c3c2)o1`, the Drug metabolism entry with Plasma [1] is “metabolite_detected”.

With `CS(=O)(=O)C/C=[N+](/[O-])Cc1ccc(-c2ccc3ncnc(Nc4ccc(OCc5cccc(F)c5)c(Cl)c4)c3c2)o1`, the Drug metabolism entry in the data set on Plasma [1] is listed as “metabolite_detected”.

On to `O/N=C\c1ccc(-c2ccc3ncnc(Nc4ccc(OCc5cccc(F)c5)c(Cl)c4)c3c2)o1`, for which, in the data set with Plasma [1], the Drug metabolism result is given as “metabolite_detected”.

As for `O=Cc1ccc(-c2ccc3ncnc(Nc4ccc(OCc5cccc(F)c5)c(Cl)c4)c3c2)o1`, in the data set with Plasma [1], the Drug metabolism result is listed as “metabolite_detected”.
